Screens from PubChem.
Compounds with a hit are over-represented: about 9.8% of the library has one in this group of screens.
Calpain2 inh – inhibitors of pig calpain II; 220,000 compounds, 0.37% hits; purified calpain II, fluorogenic peptide substrate, 30 min; inhibition, % at 16 µM;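 active = inhibition above about 50%, limit read from the data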
PMI act satM6P – increases human PMI activity with near-saturating mannose 6-phosphate; coupled PMI enzyme assay, resazurin fluorescence, 20 min; stronger effect = higher value; 1 = untreated enzyme, 0 = substrate-free blank; activation factor at 20 µM; 190,000 compounds, 0.34% hits; AID 1216;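 active = activation factor of 2 or more at 20 µM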
Target sequence (P34949 whole entry, looked up): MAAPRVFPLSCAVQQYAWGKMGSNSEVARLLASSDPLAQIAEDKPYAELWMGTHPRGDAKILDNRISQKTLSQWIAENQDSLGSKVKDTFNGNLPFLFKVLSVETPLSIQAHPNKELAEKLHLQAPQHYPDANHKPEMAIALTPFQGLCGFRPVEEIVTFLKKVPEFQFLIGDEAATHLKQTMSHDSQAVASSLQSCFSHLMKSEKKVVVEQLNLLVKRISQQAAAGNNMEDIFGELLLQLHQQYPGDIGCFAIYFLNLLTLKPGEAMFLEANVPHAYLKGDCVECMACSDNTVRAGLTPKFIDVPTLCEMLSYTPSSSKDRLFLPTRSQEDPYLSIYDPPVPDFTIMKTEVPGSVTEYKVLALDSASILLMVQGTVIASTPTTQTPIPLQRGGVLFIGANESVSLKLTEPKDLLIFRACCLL
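assay system = human phosphomannose isomerase with PGI, G6PDH, diaphorase coupling enzymes | quantity = 15 ng/mL PMI | incubation = enzyme reaction with compound 20 min at room temperature | medium = HEPES pH 7.4 buffer with MgCl2 and Tween-20 | compound dosing = one concentration, 20 µM, in 1% DMSO | measured by = Diaphorase-driven resazurin-to-resorufin fluorescence, excitation 544, emission 590 nm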
PMI activator – increases human mannose-6-phosphate isomerase activity. activation factor at 20 µM. AID 1214. P34949. purified human PMI, coupled resazurin fluorescence, 20 min; stronger effect = higher value; 1 = vehicle control, 0 substrate-free wells. 190,000 compounds, 0.005% hits;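 active = activation factor of 2 or more at 20 µM, relative to plate controls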
WT yeast gro inh – growth inhibition of WT yeast, mitochondrial fusion screen | mitochondrial fusion phenotypic screen, WT strain | inhibition, % at 10 µM | 190,000 compounds, 2.1% hits | AID 1362; in the data active = inhibition above about 58%; tested in S. cerevisiae
Lmaj promast – reduces viability of Leishmania major promastigotes | inhibition, % at 10 µM | resazurin fluorescence viability | 200,000 compounds, 9% hits | AID 1063; in the data active = inhibition above about 50%;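 also: promastigotes grown with compound for 44 hours at 28 °C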
Rad51 HR inh – Rad51 (human) homologous recombination inhibition. inhibition, % at 10 µM. hRad51 DNA strand exchange, fluorescence dequenching. Q06609. 200,000 compounds, 0.085% hits;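 active = inhibition above 40% at the single screening dose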
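Test system: preformed human Rad51 ssDNA filaments; also added: Donor/quencher-labelled 47-bp dsDNA substrate; doses: 10 µM final, single point; times: 37 °C 15-min filament assembly, 30-min compound preincubation, 15-min exchange; detection: FRET fluorescence dequenching, excitation 485 nm, emission 520 nm; read-out basis: Fluorescence-based percent inhibition, control- and blank-normalised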
Hits are given with their value; – = inactive; · = no result shown.

SMILES	Calpain2 inh	PMI act satM6P	PMI activator	WT yeast gro inh	Lmaj promast	Rad51 HR inh
O=[N+]([O-])/C=C/c1cn(Cc2ccccc2)c2ccccc12	–	–	–	–	95.6	–
CC(=O)NCCNC(=O)c1ccc(Sc2ccccc2)c([N+](=O)[O-])c1	–	–	–	–	–	–
Cc1ccc(S(=O)(=O)N2CCN(C(=O)CSc3nc4ccccc4c(=O)[nH]3)CC2)cc1	–	·	·	–	–	–
CCOC(=O)C1(Cc2cccc(F)c2)CCN(Cc2ccon2)CC1	–	–	–	–	–	·
Cc1ccc(S(=O)(=O)c2c(N)n(CCCO)c3nc4ccccc4nc23)cc1	–	–	–	–	73	–
CCN(CC)CC(=O)Nc1ccc2c(c1)Nc1ccccc1CC2	–	–	–	–	52	–
CCN(CC)c1nc(=S)nc(NC(C)(C)C)[nH]1	–	–	–	–	95	–
CC(OC(=O)C1=COCCO1)C(=O)Nc1ccc(Oc2ccccc2)cc1 (centres undefined)	–	–	–	–	–	–
CCN(CC)c1nc(N(CC)CC)[nH]c(=O)n1	·	·	·	·	–	–
Cc1nn(C)c(C)c1CNC(=O)Nc1cccc(Cl)c1C	–	–	–	–	–	–
O=c1c2c([nH]c3ccccc13)CCCCC2	–	·	·	·	·	–
CCN(CC)C(=O)C1CCN(CC2CC=CCC2)CC1 (centres undefined)	–	–	–	–	83.9	–
COc1ccc(-c2cn3c(C)c(C(=O)Nc4cccc(C)n4)sc3n2)cc1	–	2	–	–	96	–
N=c1c2c(n(Cc3ccc(F)cc3)c3c1CCC3)CCCC2	–	–	–	–	99.2	·
COc1cccc(C(=O)N2CCN(CCCc3ccccc3)CC2)c1OC	–	–	–	·	93	–
Cc1cccc(/C=N/Nc2ccc3ccccc3n2)c1	–	–	–	64	–	–
CSc1ccccc1NC(=O)c1ccc([N+](=O)[O-])cc1	–	–	–	–	–	–
Cc1ccc(-n2cc(-c3ccccc3)c3c(N4CCN(C)CC4)ncnc32)cc1	–	–	–	62	–	–
CCN1CCN(c2nc(Nc3ccc(C)c(C)c3)nc(N)c2[N+](=O)[O-])CC1	–	–	–	–	–	–
O=C(Nc1ccccc1)C1=C(c2ccccc2)S(=O)(=O)CCS1(=O)=O	–	–	–	–	–	42
CCn1c(C(=O)N2CCc3ccccc3C2)cc2oc3ccccc3c21	–	–	–	78	–	–
COc1ccc(F)cc1C(=O)C1CCCN(Cc2ccc3c(c2)OCCO3)C1 (centres undefined)	–	–	–	–	104	–
COc1ccccc1-c1ccc(SCc2cccc(C)c2)nn1	–	–	–	68	99	–
Cc1ccc(-n2ncc(-c3nn[nH]n3)c2N)cc1	–	·	·	·	·	–
COCCN1Cc2cccc(C(=O)Nc3cc(C)cc(C)c3)c2C1=O	–	–	–	–	–	–
SMILES	Calpain2 inh	PMI act satM6P	PMI activator	WT yeast gro inh	Lmaj promast	Rad51 HR inh
COc1ccc(OC)c(C2=NNC(=NCc3ccc4c(c3)OCO4)SC2)c1	–	–	–	–	92	–
CCOC(=O)Cc1sc(N)nc1C	–	–	–	–	–	–
COc1ccc(Cc2nnc(NC(=O)CSc3ccc(Cl)cc3)s2)cc1OC	–	–	–	–	–	–
CC1CCN(CCCNC(=O)c2ccc3c(=O)n(Cc4ccc(Cl)cc4)c(=S)[nH]c3c2)CC1	–	–	–	–	100	–
S=c1[nH]nc(-c2cc(-c3ccsc3)n[nH]2)n1-c1cccc2ccccc12	–	–	–	–	74.6	–
C=CCn1c(-c2cccnc2Cl)nc2ccccc21	–	–	–	–	–	·
CCN1CCN(C(=O)CCc2nc3ccccc3n2-c2ccccc2)CC1	–	–	–	–	58	–
CCCCNCCOCCSc1ccc(Cl)cc1	–	–	–	–	99	–
O=C(COC(=O)COc1ccc(Cl)cc1)Nc1ccc(N2CCOCC2)cc1	–	–	–	–	–	–
COc1ccccc1NC(=O)c1cc(C(=O)Nc2ccccc2OC)cc(N2C(=O)CCC2=O)c1	–	–	–	–	–	–
COc1cc2cccc(OC)c(=O)c2c(O)c1OC	–	–	–	–	–	–
Cc1ccccc1C(=O)NCC(=O)O	–	–	–	–	–	–
CCn1ccnc1CNCc1cn(-c2cc(C)ccc2C)nc1-c1ccccc1	–	·	·	–	65	–
COc1cccc(CN2CCCC(C(=O)c3ccc4c(c3)OCO4)C2)c1O (centres undefined)	–	–	–	–	82	–
Cc1cc(C(=O)N/N=C/c2ccc(C)o2)c2ccccc2n1	–	–	–	–	–	–
COc1ccc(NC(=O)CN2CCC(Cc3ccccc3)CC2)cc1S(=O)(=O)N1CCOCC1	–	–	–	–	–	–
COc1ccc(Nc2nc(C(=O)N3CCc4ccccc4C3)cs2)cc1	–	·	·	75	–	–
O=C(/C=C/c1cccc([N+](=O)[O-])c1)NC(=S)Nc1ccccc1C(=O)O	–	–	–	–	–	–
O=C(NC1CCCC1)C1CCC(=O)N1C1CCCCC1 (centres undefined)	–	–	–	–	–	45
Cc1ccc(CCN=c2c([N+](=O)[O-])nn(-c3ccccc3)n2O)cc1	–	–	–	–	–	–
CCN(CC)C(=S)SCC(=O)c1ccc(F)cc1	–	–	–	–	78	–
CC(CN1CCN(C)CC1)OC(=O)c1cccc(Cl)c1 (centres undefined)	–	·	·	·	·	–
CC1CCC2C(=O)N(c3ccc(Cc4ccncc4)cc3)C(=O)C2C1 (centres undefined)	–	–	–	–	–	·
CCOC(=O)CSc1nc2sc3c(c2c(=O)[nH]1)CC(C)(CC)OC3 (centres undefined)	–	–	–	–	–	–
Cc1ccc2c(c1)c1c(n2CC(O)Cn2c(C)nc3ccccc32)/C(=N\O)CCC1 (centres undefined)	–	–	–	–	58	–
SMILES	Calpain2 inh	PMI act satM6P	PMI activator	WT yeast gro inh	Lmaj promast	Rad51 HR inh
O=C(Nc1nc(=O)c2ccccc2s1)c1ccccc1	–	–	–	–	–	–
CC(C)C[C@H](NC(=O)c1nc[nH]c1C(=O)NC1CCN(C(=O)OC(C)(C)C)CC1)C(=O)OC(C)(C)C	–	–	–	–	–	–
Cc1cc(C)nc(NC(=O)c2cccc([N+](=O)[O-])c2C)n1	–	–	–	–	–	–
CCOc1ccc(NC2=C(Cl)C(=O)N(Cc3ccccc3)C2=O)cc1	–	–	–	–	–	–
Cc1ccc2nc(NC3=NCN(Cc4ccc5c(c4)OCO5)CN3)nc(C)c2c1	·	·	·	·	100	·
CCN(CC)C(=O)COc1ccc(/C=C(\C#N)S(=O)(=O)c2ccccc2)cc1OC	–	–	–	–	–	–
S=C(NNc1ccc2ccccc2c1)NC1CCCCC1	–	–	–	78.0	–	–
CN(C)/C=C(/C(=O)c1ccc(Cl)cc1)S(=O)(=O)c1ccc(Cl)cc1	–	–	–	–	–	·
CC1CN(S(=O)(=O)c2cccc(-c3csc(-c4ccccc4)n3)c2)CC(C)O1 (centres undefined)	–	–	–	–	97	–
Nc1nc(-c2cc3ccccc3o2)cs1	–	·	·	·	·	–
